Activity calls are given as the source filed them. The rule behind the calls is not given here.
Experiments:
[1] = tested on: Chlamydia trachomatis; experiment: (§1) Anti-chlamydial activity against Chlamydia trachomatis Serovar LGV-L2 infected in Hep2 cells assessed as reduction in chlamydial inclusion growth by measuring appearance of small and irregular inclusions at 3 ug/ml treated at 8 hrs post-infection and 24 hrs later re-infecting fresh Hep2 cells monolayer with infected cells and measured at 24 hrs post re-infection by immunofluorescence staining based microscopy analysis; format: functional, organism-based
Procedure, shortened: (§2)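 HEp-2 cells in DMEM with 10% FBS, infected with C. trachomatis L2 at MOI 1. Compounds added 8 hpi in triplicate; DMSO stocks at 50 mg/mL. At 24 hpi lysates collected in sucrose storage medium, frozen at −80 °C, and used to infect fresh HEp-2 monolayers in 10-fold dilutions. After 24 h, stained with goat anti-MOMP and Alexa488 secondary. Inclusions counted in 15 fields at 20x; IFU = mean count per field corrected for dilution.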

[2] = tested on: HEp-2; experiment: Toxicity in human Hep2 cells infected with Chlamydia trachomatis Serovar LGV-L2 assessed as cell morphology at 50 ug/ml treated at 8 hrs post-infection and measured at 24 hrs post-infection by phase contrast microscopy; format: cell-based
Procedure, shortened: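 HEp-2 cells grown in DMEM with 2% L-glutamine and 10% FBS at 37 °C, infected with C. trachomatis serovar L2. Compound at 50 μg/mL added 8 h post-infection, then incubated 16 h more (24 h total). Cell morphology and viability checked by phase-contrast microscopy alongside untreated infected cells.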

[3] = tested on: Chlamydia trachomatis; experiment: as §1, with “128” for “3”; format: functional, organism-based; procedure, shortened: as §2

SMILES: CC1(C)S[C@@H]2[C@H](NC(=O)Cc3ccccc3)C(=O)N2[C@H]1C(=O)O
- inhibition [1]: Active

SMILES: CC(C)(Sc1ccc(C(F)(F)F)cn1)C(=O)NCCCc1ccccc1
- Activity [2]: Toxic

SMILES: CN[C@@H]1[C@H](O)[C@H](NC)[C@H]2O[C@@]3(O)C(=O)C[C@@H](C)O[C@H]3O[C@@H]2[C@H]1O
- inhibition [3]: Active

From ChEMBL document CHEMBL4342502, “Synthesis and Antichlamydial Activity of Molecules Based on Dysregulators of Cylindrical Proteases” (J Med Chem, 2020)
